ChEMBL document CHEMBL1799988, “Novel chalcone derivatives as potent Nrf2 activators in mice and human lung epithelial cells” (J Med Chem, 2011)
Activity calls are given as the source filed them. No cut-off for these calls is given here.

How the values were obtained:
[1] = molecular target: T1, Nuclear factor erythroid 2-related factor 2 (Homo sapiens) (UniProt Q16236); assay: Induction of Nrf2-mediated GCLM gene expression in human BEAS2B cells at 10 uM after 16 hrs by RT-PCR analysis relative to untreated control; format: functional, cell-based
T1 sequence (whole entry): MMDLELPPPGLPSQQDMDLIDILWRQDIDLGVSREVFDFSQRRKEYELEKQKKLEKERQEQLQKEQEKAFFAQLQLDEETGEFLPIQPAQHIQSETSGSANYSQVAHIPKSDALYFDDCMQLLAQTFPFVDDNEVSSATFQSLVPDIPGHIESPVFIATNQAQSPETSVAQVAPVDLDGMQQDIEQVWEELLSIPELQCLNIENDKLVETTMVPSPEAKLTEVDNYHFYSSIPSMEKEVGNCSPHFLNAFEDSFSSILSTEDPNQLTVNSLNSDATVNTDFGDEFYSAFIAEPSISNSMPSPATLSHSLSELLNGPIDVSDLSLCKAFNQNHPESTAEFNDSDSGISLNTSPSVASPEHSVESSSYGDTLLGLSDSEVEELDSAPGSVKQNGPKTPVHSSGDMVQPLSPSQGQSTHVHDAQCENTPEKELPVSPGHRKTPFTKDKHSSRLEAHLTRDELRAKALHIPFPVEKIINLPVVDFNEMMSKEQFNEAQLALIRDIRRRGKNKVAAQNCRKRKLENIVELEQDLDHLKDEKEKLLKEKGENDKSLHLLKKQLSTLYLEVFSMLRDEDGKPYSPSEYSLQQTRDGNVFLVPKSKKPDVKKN
Method in brief: (§1)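 Beas-2B cells (DMEM:F12, 10% FBS) plated 24 h, then exposed to 10 µM compound in DMSO (final ≤0.1%) for 16 h; sulforaphane as positive control. Total RNA extracted, reverse transcribed with random hexamers, GCLM and NQO1 mRNA quantified by TaqMan qRT-PCR, fold change vs DMSO. Representative of 3 independent experiments, quadruplicate wells.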

[2] = molecular target: T1, Nuclear factor erythroid 2-related factor 2 (Homo sapiens); assay: Induction of Nrf2-mediated NQO1 gene expression in human BEAS2B cells at 10 uM after 16 hrs by RT-PCR analysis relative to untreated control; format: functional, cell-based; method in brief: as §1
[3] = Cytotoxicity against human BEAS2B cells assessed as cell viability after 24 hrs by MTT assay; format: cell-based, BEAS-2B; design: concentration or dose not given beside the values; settings: read-out: Activity
Method in brief: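 Beas-2B cells treated with compound or DMSO vehicle (0.1%) for 24 h; MTT (5 mg/ml in serum-free medium) added for the last 4 h, formazan dissolved in DMSO after PBS wash, absorbance read at 570 nm. Viability also checked by trypan blue exclusion.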

Mus musculus [4] = assay: Induction of Nrf2-mediated GCLM gene expression in small intestine of C57BL/6 mouse at 50 mg/kg, po administered as single dose measured after 24 hrs by RT-PCR analysis related to control; format: functional
Method in brief: (§2)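 Male C57BL/6 mice (7 weeks, AIN 76A diet; n=4) given a single 50 mg/kg oral gavage of compound, sulforaphane, or vehicle (10% DMSO + 10% Cremophor EL + 80% PBS). Small intestine harvested 24 h later; GCLM and NQO1 mRNA measured by TaqMan qRT-PCR with β-actin normalization.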

Mus musculus [5] = assay: Induction of Nrf2-mediated NQO1 gene expression in small intestine of C57BL/6 mouse at 50 mg/kg, po administered as single dose measured after 24 hrs by RT-PCR analysis related to control; format: functional; method in brief: as §2

Row | SMILES | fold change (FC) [1] | fold change (FC) [2] | viability at 24 h [3] [%] | Activity (Mus musculus [4]) | Activity (Mus musculus [5])
1 | COc1cccc(OC)c1C(=O)/C=C/c1ccc(C(F)(F)F)cc1 | 1.4 | 0.6 | – | – | –
2 | COc1cc(OC)cc(C(=O)/C=C/c2cccc(C(F)(F)F)c2)c1 | 3.8 | 3.9 | 108 | – | –
3 | COc1ccc(C(=O)/C=C/c2ccc(C(F)(F)F)cc2)c(OC)c1 | 5 | 4.8 | 92.6 | – | –
4 | COc1ccc(C(=O)/C=C/c2ccccc2[N+](=O)[O-])cc1OC | 2.3 | 2.7 | – | – | –
5 | COc1ccccc1C(=O)/C=C/c1cccc(C(F)(F)F)c1 | 3.9 | 2.9 | – | – | –
6 | COc1ccc(C(=O)/C=C/c2cccc(C(F)(F)F)c2)cc1OC | 4.1 | 2.9 | – | – | –
7 | COc1ccc(C(=O)/C=C/c2ccccc2C(F)(F)F)cc1OC | 4.3 | 2.7 | – | – | –
8 | COc1cccc(OC)c1C(=O)/C=C/c1ccccc1[N+](=O)[O-] | 4.1 | 3.7 | 75.8 | – | –
9 | COc1cc(C(=O)/C=C/c2ccccc2C(F)(F)F)cc(OC)c1OC | 3 | 3.1 | – | – | –
10 | COc1ccc(OC)c(C(=O)/C=C/c2ccc(C(F)(F)F)cc2)c1 | 4.1 | 4 | 91.6 | – | –
11 | O=C(/C=C/c1cccc(C(F)(F)F)c1)c1ccccc1 | 3.1 | 2.8 | – | – | –
12 | COc1cc(OC)cc(C(=O)/C=C/c2ccccc2[N+](=O)[O-])c1 | 3.4 | 4.1 | 90.9 | – | –
13 | COc1ccc(C(=O)/C=C/c2ccccc2C(F)(F)F)cc1 | 5.4 | 4.6 | 96 | Active | Active
14 | O=C(/C=C/c1ccccc1[N+](=O)[O-])c1ccccc1 | 2.1 | 1.6 | – | – | –
15 | COc1ccc(C(=O)/C=C/c2ccccc2[N+](=O)[O-])cc1 | 4.6 | 4.3 | 93.2 | – | –
16 | COc1ccc(C(=O)/C=C/c2ccccc2)cc1 | 1.9 | 2.8 | – | – | –
17 | COc1ccc(C(=O)/C=C/c2ccccc2C(F)(F)F)c(OC)c1OC | 5.4 | 4.1 | 102 | Active | Active
18 | COc1cc(OC)c(C(=O)/C=C/c2ccc(C(F)(F)F)cc2)c(OC)c1 | 2.4 | 2.4 | – | – | –
19 | COc1cc(OC)c(C(=O)/C=C/c2ccccc2)c(OC)c1 | 3.1 | 1.8 | – | – | –
20 | COc1ccc(C(=O)/C=C/c2ccccc2)c(OC)c1 | 2.7 | 2.8 | – | – | –
21 | COc1ccc(OC)c(C(=O)/C=C/c2ccccc2C(F)(F)F)c1 | 4.4 | 2.7 | – | – | –
22 | O=C(/C=C/c1ccccc1C(F)(F)F)c1ccccc1 | 5 | 5.3 | 145 | Active | Active
23 | COc1ccc(OC)c(C(=O)/C=C/c2cccc(C(F)(F)F)c2)c1 | 1.8 | 0.8 | – | – | –
24 | COc1ccc(C(=O)/C=C/c2ccc(C(F)(F)F)cc2)cc1OC | 3.5 | 2.7 | – | – | –
25 | COc1ccccc1C(=O)/C=C/c1ccc(C(F)(F)F)cc1 | 4.3 | 5.4 | 91 | – | –
26 | COc1cc(C(=O)/C=C/c2ccccc2[N+](=O)[O-])cc(OC)c1OC | 1.2 | 0.7 | – | – | –
27 | O=C(/C=C/c1ccccc1)c1ccccc1 | 0.7 | 1.8 | – | – | –
28 | COc1ccc(C(=O)/C=C/c2cccc(C(F)(F)F)c2)c(OC)c1OC | 3.6 | 3.2 | – | – | –

Row | SMILES | fold change (FC) [1] | fold change (FC) [2] | viability at 24 h [3] [%] | Activity (Mus musculus [4]) | Activity (Mus musculus [5])
29 | COc1cccc(OC)c1C(=O)/C=C/c1ccccc1 | 2.5 | 1.9 | – | – | –
30 | C[S+]([O-])CCCCN=C=S (stereo not drawn) [SULFORAPHANE] | 2.7 | 3.6 | 97.3 | Active | Active
31 | COc1cc(OC)cc(C(=O)/C=C/c2ccccc2C(F)(F)F)c1 | 4 | 3.7 | 87.1 | – | –
32 | COc1cc(OC)c(C(=O)/C=C/c2ccccc2[N+](=O)[O-])c(OC)c1 | 2.6 | 2 | – | – | –
33 | COc1cc(C(=O)/C=C/c2ccc(C(F)(F)F)cc2)cc(OC)c1OC | 4.1 | 3.7 | – | – | –
34 | COc1cccc(OC)c1C(=O)/C=C/c1cccc(C(F)(F)F)c1 | 1.8 | 0.6 | – | – | –
35 | COc1ccc(C(=O)/C=C/c2ccccc2[N+](=O)[O-])c(OC)c1OC | 2.9 | 3.3 | – | – | –
36 | COc1ccc(OC)c(C(=O)/C=C/c2ccccc2[N+](=O)[O-])c1 | 1.7 | 0.7 | – | – | –
37 | COc1ccccc1C(=O)/C=C/c1ccccc1[N+](=O)[O-] | 1.9 | 1.4 | – | – | –
38 | COc1ccccc1C(=O)/C=C/c1ccccc1 | 3.6 | 3.2 | – | – | –
39 | COc1ccc(C(=O)/C=C/c2ccccc2[N+](=O)[O-])c(OC)c1 | 2.7 | 3.3 | – | – | –
40 | COc1cccc(C(=O)/C=C/c2ccccc2)c1 | 1.5 | 2.4 | – | – | –
41 | COc1ccc(C(=O)/C=C/c2ccc(C(F)(F)F)cc2)cc1 | 3.5 | 4.6 | 104 | – | –
42 | COc1cc(OC)cc(C(=O)/C=C/c2ccccc2)c1 | 3 | 2.4 | – | – | –
43 | COc1cccc(C(=O)/C=C/c2cccc(C(F)(F)F)c2)c1 | 4.6 | 3.5 | 95.3 | – | –
44 | COc1ccc(OC)c(C(=O)/C=C/c2ccccc2)c1 | 3 | 2.6 | – | – | –
45 | COc1cc(C(=O)/C=C/c2ccccc2)cc(OC)c1OC | 0.7 | 0.7 | – | – | –
46 | COc1ccc(C(=O)/C=C/c2cccc(C(F)(F)F)c2)c(OC)c1 | 4.6 | 4 | – | – | –
47 | COc1cc(C(=O)/C=C/c2cccc(C(F)(F)F)c2)cc(OC)c1OC | 1.7 | 0.8 | – | – | –
48 | COc1cc(OC)c(C(=O)/C=C/c2cccc(C(F)(F)F)c2)c(OC)c1 | 1.4 | 0.7 | – | – | –
49 | COc1ccc(C(=O)/C=C/c2cccc(C(F)(F)F)c2)cc1 | 2.7 | 2.8 | – | – | –
50 | COc1cccc(C(=O)/C=C/c2ccccc2[N+](=O)[O-])c1 | 2.9 | 2.7 | – | – | –
51 | COc1ccc(C(=O)/C=C/c2ccc(C(F)(F)F)cc2)c(OC)c1OC | 4.1 | 3.9 | 100 | – | –
52 | COc1ccc(C(=O)/C=C/c2ccccc2)c(OC)c1OC | 2.4 | 2.4 | – | – | –
53 | COc1cccc(C(=O)/C=C/c2ccc(C(F)(F)F)cc2)c1 | 2.9 | 3.1 | – | – | –
54 | COc1ccc(C(=O)/C=C/c2ccccc2)cc1OC | 2.3 | 2.5 | – | – | –
55 | O=C(/C=C/c1ccc(C(F)(F)F)cc1)c1ccccc1 | 3.1 | 2.9 | – | – | –
